In ChEMBL document CHEMBL4706643 (J Med Chem, 2021):
Active and inactive are the calls of the source. The rule behind the calls is not given here.

Columns and labels:
[1] = Tmax in C57BL/6 mouse at 10 mg/kg, ip; assay type: ADME, organism-based; conditions: in vivo
Summary of the method: (§1)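 Male C57BL/6 mice (n = 3), single dose IV 5 mg/kg, IP 10 mg/kg or PO 10 mg/kg in DMSO:cremophor:0.9% NaCl 5:5:90; plasma parameters reported as means.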

Hepatitis B virus [2] = test: (§2) Antiviral activity against HBV infected in human HepG2-NTCP cells assessed as reduction in HBeAg secretion cells inoculated with virus for 4 hrs at room temperature and 37 degree C for 24 hrs followed inoculum changed with PMM medium for every 2 days until day 5 post infection by ELISA; assay type: functional, organism-based
[3] = Cmax in C57BL/6 mouse at 10 mg/kg, po; assay type: ADME, organism-based; design: route oral, dose 10 mg/kg; conditions: in vivo; summary of the method: as §1
[4] = Bioavailability in C57BL/6 mouse at 10 mg/kg, ip; assay type: ADME, organism-based; conditions: in vivo; summary of the method: as §1
[5] = Intrinsic clearance in human liver microsomes at 1 uM preincubated for 5 mins followed by NADPH addition and measured upto 60 mins by LC-MS analysis; assay type: ADME, Microsome; conditions: read-out: CLH
Summary of the method: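 Human or mouse liver microsomes, final 1 mg/mL in 0.05 M phosphate buffer pH 7.4; compound final 1 μM, preincubated 37 °C 5 min, started with 1 mM NADPH; sampled at 0, 5, 15, 30, 60 min, methanol quench, −20 °C 1 h, centrifuged, supernatant by LC–MS.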

Hepatitis B virus [6] = test: Antiviral activity against HBV infected in human HepG2-NTCP cells assessed as reduction in HBV viral transcription at 10 uM treated 3 days post infection by northern blot analysis; assay type: functional, organism-based; conditions: time 3.0 day
Summary of the method: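 Infected HepG2-NTCP cells given compound either with the HBV inoculum or at dpi 3–5; RNA extracted with TRIzol, run on 1.0% agarose–formaldehyde/MOPS gel. Northern blot as for Southern, probed with DIG-labelled full-length HBV genome plus DIG-labelled GAPDH probe.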

[7] = target: T1, Solute carrier organic anion transporter family member 1B1 (Homo sapiens, UniProt Q9Y6L6); test: Inhibition of OATP1B1 (unknown origin) mediated [3H]-estrone sulfate uptake expressed in human HepG2 cells; assay type: cell-based
T1 sequence (Q9Y6L6 whole entry): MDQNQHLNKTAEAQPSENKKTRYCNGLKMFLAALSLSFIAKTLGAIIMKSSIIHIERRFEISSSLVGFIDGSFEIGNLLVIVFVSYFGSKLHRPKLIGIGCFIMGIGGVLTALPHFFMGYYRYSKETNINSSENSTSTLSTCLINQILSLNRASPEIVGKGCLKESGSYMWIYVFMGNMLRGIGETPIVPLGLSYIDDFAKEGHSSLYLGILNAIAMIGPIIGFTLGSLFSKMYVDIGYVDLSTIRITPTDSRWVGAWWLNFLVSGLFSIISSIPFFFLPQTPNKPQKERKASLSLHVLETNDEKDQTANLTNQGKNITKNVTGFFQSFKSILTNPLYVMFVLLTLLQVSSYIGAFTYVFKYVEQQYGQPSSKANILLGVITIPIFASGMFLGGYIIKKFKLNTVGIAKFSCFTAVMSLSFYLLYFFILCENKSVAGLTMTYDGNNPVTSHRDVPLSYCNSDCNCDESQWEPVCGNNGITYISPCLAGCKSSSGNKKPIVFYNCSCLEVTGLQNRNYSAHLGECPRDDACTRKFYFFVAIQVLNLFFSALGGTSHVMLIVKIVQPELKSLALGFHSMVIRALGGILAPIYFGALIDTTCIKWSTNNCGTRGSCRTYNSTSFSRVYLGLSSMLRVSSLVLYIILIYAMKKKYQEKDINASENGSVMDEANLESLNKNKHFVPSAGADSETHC

Hepatitis B virus [8] = test: Antiviral activity against HBV infected in primary human hepatocytes; assay type: functional, organism-based; conditions: Hepatocyte
[9] = Half life in C57BL/6 mouse at 10 mg/kg, ip; assay type: ADME, organism-based; conditions: in vivo; summary of the method: as §1
[10] = Clearance in C57BL/6 mouse at 5 mg/kg, iv; assay type: ADME, organism-based; conditions: in vivo; summary of the method: as §1
[11] = Half life in C57BL/6 mouse at 10 mg/kg, po; assay type: ADME, organism-based; conditions: in vivo; summary of the method: as §1
Hepatitis B virus [12] = test: as §2, with “HBV cccDNA levels” for “HBeAg secretion”, “DIG-labelled probe based southern blot analysis” for “ELISA”; assay type: functional, organism-based; conditions: time 28.0 hrs
Summary of the method: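 HepG2-NTCP cells infected with compound added together with HBV inoculum; DNA harvested day 5 post infection by modified Hirt extraction. Southern blot on 1.2% agarose, UV cross-linked, hybridised at 50 °C overnight with DIG-labelled full-length genotype D HBV genomic probe; chemiluminescent detection; 3.2, 2.1 and 1.7 kb HBV fragments as markers.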

Hepatitis delta virus = test: Antiviral activity against HDV infected in human HepG2-NTCP cells assessed as reduction in HDV delta Ag measured 5 days post infection by DAPI staining based immunofluorescence assay relative to control; assay type: functional, cell-based; conditions: time 5.0 day
Summary of the method: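 HepG2-NTCP cells infected with HDV in presence of compound; delta antigen stained at dpi 5 with FITC-labelled anti-delta antibody, nuclei with DAPI; high-content imaging and image analysis give infection ratio relative to DMSO control.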

Hepatitis B virus [13] = test: as §2, with “HBV genotype B” for “HBV”, “secretion at 2 uM” for “secretion”; assay type: functional, organism-based; conditions: time 28.0 hrs
Summary of the method: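 HepG2-NTCP cells seeded 4–6 h, then primary maintenance medium 20–24 h; virus inoculum plus compound dilutions 4 h at room temperature, then 37 °C 24 h; medium changed every 2 days to PMM with 2% FBS until day 5 post infection. Secreted HBeAg measured by ELISA; IC50 by nonlinear regression from six or more points, three repeats.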

[14] = Half life in C57BL/6 mouse plasma at 5 mg/kg, iv; assay type: ADME, organism-based; summary of the method: as §1
[15] = target: T2, Hepatic sodium/bile acid cotransporter (Homo sapiens, UniProt Q14973); test: Inhibition of human NTCP-mediated [3H]-TCA uptake expressed in human HepG2 cells incubated for 2 hrs followed by substrate addition and measured for 10 mins by microbeta liquid scintillation counter analysis; assay type: cell-based
T2 sequence (Q14973 whole entry): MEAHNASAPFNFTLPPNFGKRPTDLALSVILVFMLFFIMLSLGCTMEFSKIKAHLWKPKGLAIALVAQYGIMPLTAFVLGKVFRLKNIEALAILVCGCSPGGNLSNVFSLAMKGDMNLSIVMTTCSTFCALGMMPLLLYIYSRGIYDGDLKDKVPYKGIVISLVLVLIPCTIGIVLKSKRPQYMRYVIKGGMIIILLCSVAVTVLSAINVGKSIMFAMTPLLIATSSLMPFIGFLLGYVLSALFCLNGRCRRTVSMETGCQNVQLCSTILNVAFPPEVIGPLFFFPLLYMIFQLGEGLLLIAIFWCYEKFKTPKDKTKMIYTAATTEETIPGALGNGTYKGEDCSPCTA
Summary of the method: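 HepG2 cells expressing NTCP (human, mouse, monkey or tree shrew) seeded 4–6 h, PMM 20–24 h; compound 2 h, then Na+ Ringer's buffer with 2 μM 3H-TCA, 37 °C 10 min; PBS washes, lysis in 1% Triton X-100, scintillation counting. Single-concentration lines at 2 μM.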

Compound: CC[C@@H]1NC(=O)[C@H]([C@@H]2O[C@@H](Sc3cccc(OCc4ccccc4)c3)C[C@H]2C)N(C)C(=O)[C@H](C(C)C)N(C)C(=O)[C@H](CC(C)C)N(C)C(=O)[C@H](CC(C)C)N(C)C(=O)[C@@H](C)NC(=O)[C@H](C)NC(=O)[C@H](CC(C)C)N(C)C(=O)[C@H](C(C)C)NC(=O)[C@H](CC(C)C)N(C)C(=O)CN(C)C1=O
- Tmax [1]: 2 h
- IC50 (Hepatitis B virus [2]): 0.11 µM
- Cmax [3]: 2290 ng/mL
- bioavailability [4]: 110%
- microsomal CLint at 1 µM [5]: 8 µL/min/mg
- Activity (Hepatitis B virus [6]): inactive
- IC50 [7]: 2.27 µM
- IC50 (Hepatitis B virus [8]): 0.059 µM
- half-life [9]: 5.68 h
- clearance [10]: 2.1 mL/min/kg
- half-life [11]: 5.65 h
- Activity (Hepatitis B virus [12]): Dose-dependent effect
- Activity (Hepatitis delta virus): Dose-dependent effect
- Activity (Hepatitis B virus [13]): Active
- half-life [14]: 6.03 h
- IC50 [15]: 0.066 µM
